ChEMBL document CHEMBL1123415, “Benzo[a]carbazole derivatives. Synthesis, estrogen receptor binding affinities, and mammary tumor inhibiting activity” (1986)
Values joined by “and” are separate entries in the source; they are usually repeats but may differ in a detail not shown here. Identical values can stand only once. Each block holds one compound with its values, some of them ahead of it.

Tests used:
[1] = organism: Rattus norvegicus; assay: Percentage progressive DMBA-induced mammary tumors in rats at 4 mg dose (experiment-1); format: functional
Method in brief: (§1)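 Female Sprague–Dawley rats given a single 20 mg DMBA dose by gavage in 1 mL olive oil at 50 days old. Randomized once tumor area per animal exceeded 140 mm². Compound given sc in olive oil (1 mL/kg), dose per kg, once daily Monday–Thursday, double dose Friday. Tumor area from caliper measurement of two perpendicular axes, twice weekly. Significance by Wilcoxon–Mann–Whitney U test.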

[2] = organism: Rattus norvegicus; assay: Partial remission of DMBA-induced mammary tumors in rats at 4 mg dose; format: functional; method in brief: as §1
[3] = organism: Rattus norvegicus; assay: Change in DMBA-induced mammary tumor area in rats after 28 day therapy at 1 mg dose (experiment-1); format: functional; method in brief: as §1
[4] = molecular target: T1, Estrogen receptor (Mus musculus) (UniProt O08537+P19785); assay: Uterotrophic activity in mice as uterus dry weight (mg)/body weight (g) *100 at 5 ug; format: functional, tissue-based
T1 sequence (O08537 whole entry, looked up): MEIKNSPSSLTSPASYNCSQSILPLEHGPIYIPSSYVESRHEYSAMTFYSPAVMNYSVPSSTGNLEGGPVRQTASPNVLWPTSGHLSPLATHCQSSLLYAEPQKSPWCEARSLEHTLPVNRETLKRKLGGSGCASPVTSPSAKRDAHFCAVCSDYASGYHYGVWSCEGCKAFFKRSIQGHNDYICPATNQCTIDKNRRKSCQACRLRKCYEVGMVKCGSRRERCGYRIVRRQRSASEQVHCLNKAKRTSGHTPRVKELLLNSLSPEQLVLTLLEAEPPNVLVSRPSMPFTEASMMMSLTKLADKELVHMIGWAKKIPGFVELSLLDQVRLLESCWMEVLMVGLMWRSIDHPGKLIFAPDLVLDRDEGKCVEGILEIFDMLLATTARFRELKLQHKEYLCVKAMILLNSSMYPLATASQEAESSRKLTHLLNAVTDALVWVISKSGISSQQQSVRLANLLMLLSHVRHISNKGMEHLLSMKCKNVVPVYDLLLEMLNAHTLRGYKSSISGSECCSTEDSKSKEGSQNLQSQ
T1 sequence (P19785 whole entry, looked up): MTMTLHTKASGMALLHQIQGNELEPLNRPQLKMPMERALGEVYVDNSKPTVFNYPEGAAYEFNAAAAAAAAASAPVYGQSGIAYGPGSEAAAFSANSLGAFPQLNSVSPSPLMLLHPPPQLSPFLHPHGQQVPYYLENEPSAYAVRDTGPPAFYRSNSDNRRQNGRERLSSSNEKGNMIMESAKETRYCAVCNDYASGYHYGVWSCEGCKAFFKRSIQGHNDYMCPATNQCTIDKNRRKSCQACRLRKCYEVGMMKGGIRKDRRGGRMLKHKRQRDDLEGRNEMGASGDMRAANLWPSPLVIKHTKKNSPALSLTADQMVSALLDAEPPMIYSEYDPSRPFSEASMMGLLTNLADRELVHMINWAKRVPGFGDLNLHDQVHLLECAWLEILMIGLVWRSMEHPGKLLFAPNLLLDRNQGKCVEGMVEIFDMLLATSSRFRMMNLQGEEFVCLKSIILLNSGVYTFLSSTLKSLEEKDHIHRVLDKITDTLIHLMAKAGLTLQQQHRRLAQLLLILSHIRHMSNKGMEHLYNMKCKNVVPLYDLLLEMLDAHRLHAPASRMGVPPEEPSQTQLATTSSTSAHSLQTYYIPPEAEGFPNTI
Method in brief: (§2)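 Immature 19-day-old female NMRI mice, 10 per group. Compound in olive oil injected sc on 3 consecutive days, dose per animal; vehicle-only controls, estrone as reference. Killed 24 h after last injection. Uteri fixed in Bouin solution, dried at 100 °C for 24 h. Value = uterine dry weight (mg)/body weight (g) ×100, mean of 10 animals ± SD.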

[5] = molecular target: T1, Estrogen receptor (Mus musculus); assay: Uterotrophic activity in mice as uterus dry weight (mg)/body weight (g) *100 at 125 ug; format: functional, tissue-based; method in brief: as §2
[6] = organism: Rattus norvegicus; assay: Percentage static unchanged DMBA-induced mammary tumors in rats at 4 mg dose (experiment-1); format: functional; method in brief: as §1
[7] = organism: Rattus norvegicus; assay: Change in DMBA-induced mammary tumor area in rats after 28 day therapy at 4 mg dose (experiment-1); format: functional; method in brief: as §1
[8] = organism: Rattus norvegicus; assay: Complete remission of DMBA-induced mammary tumors in rats at 4 mg dose; format: functional; method in brief: as §1
[9] = organism: Rattus norvegicus; assay: Partial remission of DMBA-induced mammary tumors in rats at 1 mg dose; format: functional; method in brief: as §1
[10] = organism: Rattus norvegicus; assay: Percentage static unchanged DMBA-induced mammary tumors in rats at 1 mg dose (experiment-1); format: functional; method in brief: as §1
[11] = molecular target: T1, Estrogen receptor (Mus musculus); assay: Uterotrophic activity in mice as uterus dry weight (mg)/body weight (g) *100 at 0.2 ug; format: functional, tissue-based; method in brief: as §2
[12] = organism: Rattus norvegicus; assay: Initial tumor number in DMBA-induced tumor bearing rats at 4 mg dose (experiment-1); format: functional; method in brief: as §1
[13] = organism: Rattus norvegicus; assay: Final tumor number in DMBA-induced tumor bearing rats at 4 mg dose (experiment-1); format: functional; method in brief: as §1
[14] = molecular target: T1, Estrogen receptor (Mus musculus); assay: Uterotrophic activity in mice as uterus dry weight (mg)/body weight (g) *100 at 1 ug; format: functional, tissue-based; method in brief: as §2
[15] = molecular target: T1, Estrogen receptor (Mus musculus); assay: Uterotrophic activity in mice as uterus dry weight (mg)/body weight (g) *100 at 25 ug; format: functional, tissue-based; method in brief: as §2
[16] = organism: Rattus norvegicus; assay: Initial tumor number in DMBA-induced tumor bearing rats at 1 mg dose (experiment-1); format: functional; method in brief: as §1
[17] = organism: Rattus norvegicus; assay: Complete remission of DMBA-induced mammary tumors in rats at 1 mg dose; format: functional; method in brief: as §1
[18] = organism: Rattus norvegicus; assay: Final tumor number in DMBA-induced tumor bearing rats at 1 mg dose (experiment-1); format: functional; method in brief: as §1
[19] = organism: Rattus norvegicus; assay: Percentage progressive DMBA-induced mammary tumors in rats at 1 mg dose (experiment-1); format: functional; method in brief: as §1
[20] = organism: Rattus norvegicus; assay: Change in DMBA-induced tumor area in rats after 28 day therapy at 1 mg dose (experiment-1); format: functional; method in brief: as §1
[21] = organism: Rattus norvegicus; assay: (§3) Change in DMBA-induced mammary tumor area in rats after 28 day therapy at 4 mg dose (experiment-2); format: functional; method in brief: as §1
[22] = organism: Rattus norvegicus; assay: Initial tumor number in DMBA-induced tumor bearing rats at 4 mg dose (experiment-2); format: functional; method in brief: as §1
[23] = organism: Rattus norvegicus; assay: Final tumor number in DMBA-induced tumor bearing rats at 4 mg dose (experiment-2); format: functional; method in brief: as §1
[24] = organism: Rattus norvegicus; assay: as §3; format: functional; method in brief: as §1; remark: listed apart in the source
[25] = molecular target: Estrogen receptor (Bos taurus) (UniProt Q9XSB5+P49884); assay: Evaluated for relative binding affinity (RBA) for calf uterine estrogen receptor; format: protein assay
Method in brief: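 Calf uterine cytosol (105000g supernatant; final protein 3 mg/mL) in Tris-EDTA-azide buffer pH 7.5. Incubated with 5 nM [³H]estradiol and competitor (10⁻⁹–10⁻⁴ M) for 18 h at 4 °C. Free ligand removed with dextran-coated charcoal, bound counted by scintillation. Nonspecific binding measured with 5 μM estradiol. RBA = estradiol/competitor molar ratio at 50% displacement ×100.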

[26] = molecular target: T1, Estrogen receptor (Mus musculus); details: Uterus
[27] = molecular target: T1, Estrogen receptor (Mus musculus); details: Uterus; remark: listed apart in the source
[28] = molecular target: T1, Estrogen receptor (Mus musculus); details: Uterus; remark: listed apart in the source
[29] = molecular target: T1, Estrogen receptor (Mus musculus); details: Uterus; remark: listed apart in the source
[30] = tested on: MCF7; assay: Reduction of cell number of hormone sensitive MCF-7 human breast cancer cells at 10e-5 M
[31] = tested on: MCF7; assay: Inhibition of [3H]thymidine incorporation into hormone sensitive MCF-7 human breast cancer cells at 10e-5 M; format: functional
Method in brief: (§4)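 MCF-7 cells kept two weeks in medium with 5% charcoal-treated calf serum, 37 °C, 5% CO₂. About 2×10⁴ cells per well; compound added next day in 0.1% ethanol, ethanol-only controls, medium changed on day 4. Cells counted on day 7 by Coulter counter; [³H]thymidine 1 μCi/well for 2 h. Mean of six dishes.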

[32] = tested on: MCF7; assay: Inhibition of [3H]thymidine incorporation into hormone sensitive MCF-7 human breast cancer cells at 10e-6 M; format: functional; method in brief: as §4
[33] = tested on: MCF7; assay: Reduction of cell number of hormone sensitive MCF-7 human breast cancer cells at 10e-6 M
[34] = organism: Rattus norvegicus; assay: (§5) Change in DMBA-induced mammary tumor area in rats after 28 day therapy at 3 mg dose (experiment-1); format: functional; method in brief: as §1
[35] = organism: Rattus norvegicus; assay: as §5; format: functional; method in brief: as §1; remark: listed apart in the source
[36] = organism: Rattus norvegicus; assay: Complete remission of DMBA-induced mammary tumors in rats at 3 mg dose; format: functional; method in brief: as §1
[37] = organism: Rattus norvegicus; assay: Initial tumor number in DMBA-induced tumor bearing rats at 3 mg dose (experiment-1); format: functional; method in brief: as §1
[38] = organism: Rattus norvegicus; assay: Percentage progressive DMBA-induced mammary tumors in rats at 3 mg dose (experiment-1); format: functional; method in brief: as §1
[39] = tested on: MCF7; assay: Percentage cell number change as treated/control in hormone sensitive MCF-7 cell proliferation assay at 10e-6 M or 10e-5 M; format: functional, Homo sapiens; method in brief: as §4
[40] = organism: Rattus norvegicus; assay: Final tumor number in DMBA-induced tumor bearing rats at 3 mg dose (experiment-1); format: functional; method in brief: as §1
[41] = organism: Rattus norvegicus; assay: Partial remission of DMBA-induced mammary tumors in rats at 3 mg dose; format: functional; method in brief: as §1
[42] = tested on: MCF7; assay: Percentage [3H]thymidine incorporation treated/control in hormone sensitive MCF-7 cell proliferation assay at 10e-5 M or 10e-6 M; format: functional, Homo sapiens; method in brief: as §4
[43] = organism: Rattus norvegicus; assay: Percentage static unchanged DMBA-induced mammary tumors in rats at 3 mg dose (experiment-1); format: functional; method in brief: as §1

SMILES: CCn1c2c(c3cc(OC(C)=O)ccc31)CCc1cc(OC(C)=O)ccc1-2
- Effect [1]: 61%
- Effect [2]: 6%
- Change in tumor area [3]: 179%
- Effect [4]: 18.4
- Effect [5]: 25.4
- Effect [6]: 23%
- Change in tumor area [7]: 230%
- Effect [8]: 10%
- Effect [9]: 7%
- Effect [10]: 35%
- Effect [11]: 15.3
- No. of tumors [12]: 24
- No. of new tumors [13]: 24
- Effect [14]: 19.6
- Effect [15]: 23.6
- No. of tumors [16]: 22
- Effect [17]: 9%
- No. of new tumors [18]: 21
- Effect [19]: 49%

SMILES: CCn1c2ccc(OC(C)=O)cc2c2ccc3cc(OC(C)=O)ccc3c21
- Median [20]: 493%
- Range [20]: -29%
- Effect [1]: 59%
- Effect [2]: 10%
- Change of tumor area [21]: 561%
- Effect [4]: 14.4
- Effect [5]: 18.1
- Effect [6]: 25%
- Effect [8]: 6%
- No. of tumors [22]: 23
- Effect [9]: 8%
- Effect [10]: 19%
- No. of new tumors [23]: 45
- Effect [11]: 12
- Effect [14]: 13.7
- Effect [15]: 15.1
- No. of tumors [16]: 22
- Effect [17]: 3%
- No. of new tumors [18]: 41
- Effect [19]: 70%
- Change of tumor area [24]: 111%

- relative binding affinity (RBA) [25]: 9.5
SMILES: Cn1c2cc(O)ccc2c2ccc3cc(O)ccc3c21

- relative binding affinity (RBA) [25]: 0.33
SMILES: CCn1c2ccccc2c2ccc3cc(O)ccc3c21

- relative binding affinity (RBA) [25]: 1.3
SMILES: CCn1c2c(c3ccc(O)cc31)CCc1c(O)cccc1-2

- Effect [26]: 48.6
- Effect [27]: 46.9
- Effect [28]: 46.9
- Effect [29]: 42.5
SMILES: C[C@]12CC[C@@H]3c4ccc(O)cc4CC[C@H]3[C@@H]1CCC2=O

- relative binding affinity (RBA) [25]: 9.6
SMILES: Cn1c2c(c3ccc(O)cc31)CCc1cc(O)ccc1-2

- relative binding affinity (RBA) [25]: 13
SMILES: CCn1c2c(c3cc(O)ccc31)CCc1cc(O)ccc1-2
- cell number [30]: 4600
- Activity [31]: 760
- Activity [32]: 25840
- cell number [33]: 28200

- relative binding affinity (RBA) [25]: 0.08
SMILES: CCn1c2ccc(O)cc2c2ccc3ccc(O)cc3c21

- relative binding affinity (RBA) [25]: < 0.01
SMILES: CCn1c2ccc(O)cc2c2ccc3ccccc3c21

SMILES: CC/C(=C(\c1ccccc1)c1ccc(OCCN(C)C)cc1)c1ccccc1 [TAMOXIFEN]
- cell number [30]: 2000
- Change in tumor area [34]: -57%
- Change in tumor area [35]: 136%
- Activity [31]: 80
- Effect [36]: 22%
- No. of tumors [37]: 31
- Effect [38]: 44%
- T/C [39]: 2% and 12%
- No. of new tumors [40]: 24
- Activity [32]: 1850
- Effect [41]: 7%
- T/C [42]: 0% and 6%
- Effect [43]: 27%
- cell number [33]: 4800

- relative binding affinity (RBA) [25]: 2.3
SMILES: CCCCn1c2cc(O)ccc2c2ccc3cc(O)ccc3c21

- relative binding affinity (RBA) [25]: 30
SMILES: CCn1c2c(c3ccc(O)cc31)CCc1cc(O)ccc1-2

SMILES: CCn1c2cc(OC(C)=O)ccc2c2ccc3cc(OC(C)=O)ccc3c21
- Effect [4]: 38.5
- Effect [5]: 46
- Effect [11]: 21.6
- Effect [14]: 28.5
- Effect [15]: 38.7

SMILES: CCn1c2c(c3ccc(OC(C)=O)cc31)CCc1cc(OC(C)=O)ccc1-2
- Activity [4]: 45.8
- Activity [11]: 20.3
- Activity [14]: 29.3
- Activity [15]: 43.9
